From ChEMBL document CHEMBL1122222, “Synthesis and biological activities of the Z isomers of carbapenem antibiotics” (J Med Chem, 1983)
Converted amounts (≈) assume the structure as drawn.

Columns and labels:
Morganella morganii = assay: Inhibition of growth of Proteus morganii IFO 3168; assay type: functional; settings: Morganella morganii, IFO 3168; read-out: MIC
How it was run: (§1)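 Agar dilution MIC on Trypticase soy agar; inoculum one loopful of bacterial suspension at 10⁸ cfu/mL.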

Mus musculus [1] = species on record: Mus musculus; assay: Half life in mouse kidney homogenates; assay type: ADME
How it was run: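 Carbapenem at 50 µg/mL incubated in 10% mouse kidney homogenate at 30 °C; residual antibiotic measured at intervals by its β-lactamase-inhibiting activity.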

Citrobacter freundii = assay: Inhibition of growth of Citrobacter freundii IFO 12681; assay type: functional; settings: Citrobacter freundii, IFO 12681; read-out: MIC; how it was run: as §1
Proteus vulgaris = assay: Inhibition of growth of Proteus vulgaris IFO 3988; assay type: functional; settings: Proteus vulgaris, IFO 3988; read-out: MIC; how it was run: as §1
Beta-lactamase [2] = biological target: Beta-lactamase (Proteus vulgaris, UniProt P52664); assay: Beta-lactamase inhibitory activity against cephalosporinase of Proteus vulgaris GN4413; settings: read-out: I50 (converted)
Mus musculus [3] = assay: In vivo synergistic protective effect with cefotiam in mice infected with Proteus vulgaris GN4815 at 0.1 mg/kg dose given sc; assay type: functional; settings: route subcutaneous
Klebsiella pneumoniae [4] = assay: Inhibition of growth of Klebsiella pneumoniae DT; assay type: functional; settings: Klebsiella pneumoniae; read-out: MIC; how it was run: as §1
Escherichia coli [5] = assay: MIC against Escherichia coli O-111; assay type: functional; settings: Escherichia coli; read-out: MIC; how it was run: as §1
[6] = tested on: Acinetobacter calcoaceticus; assay: Inhibition of growth of Acinetobacter calcoaceticus. IFO 13006; assay type: functional, acinetobacter calcoacet; settings: Acinetobacter calcoaceticus, IFO 13006; read-out: MIC; how it was run: as §1
Mus musculus [7] = assay: In vivo synergistic protective effect with cefotiam in mice infected with Proteus vulgaris GN4815 at 1 mg/kg dose given sc; assay type: functional; settings: route subcutaneous
Beta-lactamase [8] = biological target: Beta-lactamase (Staphylococcus aureus, UniProt P00807); assay: Beta-lactamase inhibitory activity against penicillinase of Staphylococcus aureus 1840; settings: read-out: I50 (converted)
Mus musculus [9] = assay: In vivo synergistic protective effect with cefotiam in mice infected with Proteus vulgaris GN4815 at 10 mg/kg dose given sc; assay type: functional; settings: route subcutaneous
Staphylococcus aureus = assay: Inhibition of growth of Staphylococcus aureus 308 A-1; assay type: functional; settings: Staphylococcus aureus; read-out: MIC; how it was run: as §1
Enterobacter cloacae = assay: Inhibition of growth of Enterobacter cloacae IFO 12937; assay type: functional; settings: Enterobacter cloacae, IFO 12937; read-out: MIC; how it was run: as §1
Serratia marcescens = assay: Inhibition of growth of Serratia marcescens IFO 12648; assay type: functional; settings: Serratia marcescens, IFO 12648; read-out: MIC; how it was run: as §1
Escherichia coli [10] = assay: Inhibition of growth of Escherichia coli T-7; assay type: functional; settings: Escherichia coli; read-out: MIC; how it was run: as §1
Proteus mirabilis = assay: Inhibition of growth of Proteus mirabilis IFO 3849; assay type: functional; settings: Proteus mirabilis, IFO 3849; read-out: MIC; how it was run: as §1
Mus musculus [11] = assay: Effective does against ip infected Escherichia coli O-111 […] when administered sc; assay type: functional; settings: Mus musculus; read-out: ED50
How it was run: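 Slc:ICR mice; ED50 calculated by the Reed–Muench method from survival recorded 5 days after infection.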

Pseudomonas aeruginosa = assay: Inhibition of growth of Pseudomonas aeruginosa IFO 3455; assay type: functional; settings: Pseudomonas aeruginosa, IFO 3455; read-out: MIC; how it was run: as §1
Beta-lactamase [12] = biological target: Beta-lactamase (Serratia marcescens, UniProt P18539); assay: Beta-lactamase inhibitory activity against cephalosporinase of Serratia marcescens. TN81; settings: read-out: I50 (converted)
[13] = biological target: Beta-lactamase (Staphylococcus aureus) (UniProt P00807)
[14] = biological target: Beta-lactamase (Serratia marcescens) (UniProt P18539)
Mus musculus [15] = assay: In vivo synergistic protective effect with cefotiam in mice infected with Proteus vulgaris GN4815 at 100 mg/kg dose given sc; assay type: functional; settings: route subcutaneous
[16] = In vitro potentiation activity was tested after adding a concentration of […] into the agar plate of ampicillin or cefotiam; show synergistic effect; assay type: functional
[17] = biological target: T1, Beta-lactamase (Proteus mirabilis) (UniProt P30897); settings: Proteus vulgaris
T1 sequence (whole entry): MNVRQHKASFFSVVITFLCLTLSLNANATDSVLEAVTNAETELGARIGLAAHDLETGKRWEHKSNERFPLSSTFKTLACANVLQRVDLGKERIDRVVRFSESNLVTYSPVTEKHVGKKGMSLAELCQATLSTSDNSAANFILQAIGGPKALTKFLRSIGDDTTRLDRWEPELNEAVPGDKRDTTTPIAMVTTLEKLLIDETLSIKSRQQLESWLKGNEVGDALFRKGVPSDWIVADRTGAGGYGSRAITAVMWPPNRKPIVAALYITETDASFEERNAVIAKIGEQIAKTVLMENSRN

Klebsiella pneumoniae [18] = assay: Beta-lactamase inhibitory activity against penicillinase of Klebsiella pneumoniae. TN1698
[19] = biological target: Beta-lactamase (Staphylococcus aureus) (UniProt P00807); remark: listed apart in the source
[20] = biological target: T1, Beta-lactamase (Proteus mirabilis); settings: Proteus vulgaris; remark: listed apart in the source
[21] = biological target: Beta-lactamase (Serratia marcescens) (UniProt P18539); remark: listed apart in the source
[22] = In vitro potentiation activity was tested after adding a concentration of […] into the agar plate of cefotiam; show synergistic effect; assay type: functional
Mus musculus [23] = assay: In vivo protective effect in mice infected with Proteus vulgaris GN4815 at (dose mg/kg) administered sc; assay type: functional
[24] = In vitro potentiation activity was tested after adding a concentration of […] into the agar plate of ampicillin; show synergistic effect; assay type: functional

Beta-lactamase (Staphylococcus aureus, UniProt P00807), sequence (P00807 whole entry): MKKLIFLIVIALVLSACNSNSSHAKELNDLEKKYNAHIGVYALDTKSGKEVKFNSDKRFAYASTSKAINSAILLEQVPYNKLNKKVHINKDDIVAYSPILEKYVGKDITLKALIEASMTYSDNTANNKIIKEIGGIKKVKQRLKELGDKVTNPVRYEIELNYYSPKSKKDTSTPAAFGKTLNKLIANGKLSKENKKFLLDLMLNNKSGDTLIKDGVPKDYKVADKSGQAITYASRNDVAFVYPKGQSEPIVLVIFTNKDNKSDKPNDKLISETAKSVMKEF
Beta-lactamase (Proteus vulgaris, UniProt P52664), sequence (P52664 whole entry, looked up): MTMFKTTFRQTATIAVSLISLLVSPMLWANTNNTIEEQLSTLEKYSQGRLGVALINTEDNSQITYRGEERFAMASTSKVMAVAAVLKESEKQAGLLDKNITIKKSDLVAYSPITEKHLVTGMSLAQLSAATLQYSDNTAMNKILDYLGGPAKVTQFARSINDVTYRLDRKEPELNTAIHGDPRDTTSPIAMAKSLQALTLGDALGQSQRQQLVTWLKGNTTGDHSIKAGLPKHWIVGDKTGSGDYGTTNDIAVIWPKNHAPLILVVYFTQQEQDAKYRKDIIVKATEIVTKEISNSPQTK
Beta-lactamase (Serratia marcescens, UniProt P18539), sequence (P18539 whole entry): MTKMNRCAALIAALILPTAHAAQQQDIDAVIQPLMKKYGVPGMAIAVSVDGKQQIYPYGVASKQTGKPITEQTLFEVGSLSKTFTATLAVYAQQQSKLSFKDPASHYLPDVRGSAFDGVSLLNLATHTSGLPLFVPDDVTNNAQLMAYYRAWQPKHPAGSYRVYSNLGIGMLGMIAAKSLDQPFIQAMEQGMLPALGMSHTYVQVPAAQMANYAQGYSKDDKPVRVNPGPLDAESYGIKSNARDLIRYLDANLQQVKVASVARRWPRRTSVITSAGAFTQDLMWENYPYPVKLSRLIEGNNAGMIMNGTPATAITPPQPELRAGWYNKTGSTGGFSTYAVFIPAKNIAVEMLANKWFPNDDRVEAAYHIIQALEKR
Beta-lactamase (Staphylococcus aureus), sequence (P00807 whole entry): as the sequence (P00807 whole entry) above
Beta-lactamase (Serratia marcescens), sequence (P18539 whole entry): as the sequence (P18539 whole entry) above

Row | SMILES | MIC (Morganella morganii) | T1/2 (Mus musculus [1]) | MIC (Citrobacter freundii) | MIC (Proteus vulgaris) | IC50 (Beta-lactamase [2]) | MIC (Klebsiella pneumoniae [4]) | MIC (Escherichia coli [5]) | MIC [6] | ED50 at 1 mg/kg (Mus musculus [7]) | IC50 (Beta-lactamase [8]) | ED50 at 10 mg/kg (Mus musculus [9]) | MIC (Staphylococcus aureus) | MIC (Enterobacter cloacae) | MIC (Serratia marcescens) | MIC (Escherichia coli [10]) | MIC (Proteus mirabilis) | ED50 (Mus musculus [11]) | MIC (Pseudomonas aeruginosa) | IC50 (Beta-lactamase [12]) | other results
1 | CC(=O)N/C=C\[S+]([O-])C1=C(C(=O)[O-])N2C(=O)[C@@H](C(C)(C)OS(=O)(=O)[O-])[C@H]2C1.[Na+].[Na+] (stereo in doubt; 8) | 100 µg/mL | 75 min | 25 µg/mL | > 100 µg/mL | 1.18 nM | 50 µg/mL | 6.25 µg/mL | > 100 µg/mL | 6.25 mg/kg | 515 nM | 2.41 mg/kg | 6.25 µg/mL | 50 µg/mL | 50 µg/mL | 12.5 µg/mL | > 100 µg/mL | > 50 mg/kg | > 100 µg/mL | 38.6 nM | ED50 at 0.1 mg/kg (Mus musculus [3]): 18.1 mg/kg
2 | CC(=O)N/C=C/[S+]([O-])C1=C(C(=O)[O-])N2C(=O)[C@@H](C(C)(C)OS(=O)(=O)[O-])[C@H]2C1.[Na+].[Na+] (some centres undefined) | 50 µg/mL | 22 min | 12.5 µg/mL | 50 µg/mL | 0.793 nM | 12.5 µg/mL | 6.25 µg/mL | 25 µg/mL | 12.5 mg/kg | 450 nM | 8.87 mg/kg | 12.5 µg/mL | 25 µg/mL | 12.5 µg/mL | 12.5 µg/mL | 50 µg/mL | > 100 mg/kg | > 100 µg/mL | 118 nM | MIC [13]: 12.5 µg/mL; MIC [14]: 6.25 µg/mL; ED50 at 100 mg/kg (Mus musculus [15]): 3.86 mg/kg; Activity [16]: synergistic effect; MIC [17]: 1.56 µg/mL; MIC (Klebsiella pneumoniae [18]): 6.25 µg/mL
3 | CC(=O)N/C=C\[S+]([O-])C1=C(C(=O)O)N2C(=O)[C@@H](C(C)OS(=O)(=O)O)[C@H]2C1 (some centres undefined) |  |  |  |  | 0.354 nM |  |  |  |  | 7.52 nM |  |  |  |  |  |  |  |  | 0.752 nM | MIC [19]: 50 µg/mL (≈ 122 µM); MIC [20]: 50 µg/mL (≈ 122 µM); MIC [21]: 25 µg/mL (≈ 61.2 µM)
4 | CC(=O)N/C=C\[S+]([O-])C1=C(C(=O)O)N2C(=O)[C@@H](C(C)(C)O)[C@H]2C1 (stereo in doubt; 22) |  |  |  |  |  |  |  |  |  |  |  |  |  |  |  |  |  |  |  | Activity [22]: synergistic effect
5 | CN(C)CCn1nnnc1SCC1=C(C(=O)O)N2C(=O)[C@@H](NC(=O)Cc3csc(N)n3)[C@H]2SC1 [CEFOTIAM] |  |  |  |  |  |  |  |  |  |  |  |  |  |  |  |  |  |  |  | ED50 (Mus musculus [23]): 35.5 mg/kg
6 | CC(=O)N/C=C/[S+]([O-])C1=C(C(=O)O)N2C(=O)[C@@H](C(C)(C)O)[C@H]2C1 (stereo in doubt; 20) |  |  |  |  |  |  |  |  |  |  |  |  |  |  |  |  |  |  |  | Activity [24]: synergistic effect
